eIF2B yeast act = GCN4-lacZ reporter reduction in eIF2B-epsilon mutant yeast, primary screen, S. cerevisiae, eIF2B-epsilon R284H, Beta-Glo luminescence; inhibition, % at 25 µM (by protocol); hit rate 0.91% among 27,000;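 active = mutant luminescence inhibited past about 50% while wild type luminescence and mutant growth stay under set limits, limit read from the data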
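Material: yeast eIF2B-epsilon R284H mutant carrying GCN4–beta-galactosidase fusion. Medium: YPD yeast growth medium. Incubation: 16 h growth with compound at 30 °C, 90 min Beta-Glo step. Signal: Beta-Glo luminescence plus absorbance at 595 nm. Evaluation: % inhibition of reporter signal and growth versus controls. Doses: 25 µM single dose.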
Yeast tox = yeast growth toxicity, wild-type and mutant, primary screen, cytotoxicity control for eIF2B function restoration project, wild-type and eIF2Bepsilon R284H mutant, A595; hit rate 0.3% among 30,000; S. cerevisiae wild-type growth, A595 turbidity, 16 h; growth inhibition, % at 25 µM (by protocol);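 active = mutant and wild-type yeast strains alike exhibit over 30% growth inhibition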;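 note: 0% = untreated cell controls and 100% = YPD media blanks without cells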
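System – wild-type and eIF2Bepsilon-R284H mutant S. cerevisiae, screened separately · Measured by – absorbance at 595 nm (turbidity) · Timing – 16 h compound exposure during growth at 30 °C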
Numbers without * were called inactive. An excerpt weighted towards active compounds, which were near 1% of everything screened.

Results for CN1CCN(c2nc(N3CCN(CCO)CC3)nc3ccccc23)CC1 ?
eIF2B yeast act: 55*; Yeast tox: -5

How did O=C1c2ccccc2C(=O)N1CCC1=CCCCC1 do in these assays?
eIF2B yeast act: 9; Yeast tox: 30

How did CCc1nn(-c2ccccc2)c(N)c1-c1ccc(OC)c(OC)c1 do in these assays?
eIF2B yeast act: 19; Yeast tox: 4

How did COc1cccc(C2(O)CCN(C(=O)Cc3cccnc3)CC2)c1 do in these assays?
eIF2B yeast act: -1; Yeast tox: 40

Results for Cc1ccccc1-n1nc2c(c1NC(=O)c1c(-c3ccccc3Cl)noc1C)CSC2 ?
eIF2B yeast act: 17; Yeast tox: 11

How did O=C(/C=C/c1ccccc1Cl)c1cccnc1 do in these assays?
Yeast tox: 48*

How did CCC(=O)Nc1ccc(NC(=O)c2cc3ccccc3o2)cc1 do in these assays?
eIF2B yeast act: 19; Yeast tox: 18

How did CCCC1COC(Cn2cncn2)(c2ccc(C)cc2)O1 (stereo not drawn) do in these assays?
eIF2B yeast act: 92; Yeast tox: 93*

How did CCOC(=O)C(C)c1nc2ccccc2[nH]c1=O (stereo not drawn) do in these assays?
eIF2B yeast act: 33; Yeast tox: 8

How did C#Cc1ccc(C(=O)Nc2cc(C(N)=O)ccc2N2CCOCC2)cc1 do in these assays?
eIF2B yeast act: 34; Yeast tox: -14

Results for c1ccc(C(c2ccccc2)N2CCN(c3nc4ccccc4n4cnnc34)CC2)cc1 ?
eIF2B yeast act: -28; Yeast tox: -8

What do the screens show for `CCCNC(=O)CCC(=O)Nc1ncc(-c2ccc(C)cc2)n1C`?
Yeast tox: 14

How did CCOC(=O)CSc1nc2ccccc2n1CC(=O)NC(C)(C)C do in these assays?
eIF2B yeast act: 18; Yeast tox: 15

Results for Cc1ccc(CSCC(=O)Nc2ccc3c(c2)OCO3)cc1 ?
Yeast tox: 13

How did CCC1(C)Cc2c(sc3c2c(=O)n(C)c2nnc(SCC(=O)c4ccc(Cl)cc4)n32)CO1 (stereo not drawn) do in these assays?
eIF2B yeast act: 2; Yeast tox: -51

What do the screens show for `COc1ccccc1Nc1nc(C)cc(C)c1C(N)=O`?
eIF2B yeast act: 52*; Yeast tox: -12

How did Cc1cccc(Cn2cnc3c(nnn3Cc3ccc(Cl)cc3)c2=O)c1 do in these assays?
eIF2B yeast act: 59*; Yeast tox: -16

Results for CCCCCOC(=O)C1=C(C)Nc2nnnn2C1c1ccccc1Cl (stereo not drawn) ?
Yeast tox: 20

How did O=C(CN1C(=O)COc2ccccc21)N1CCc2ccccc2C1 do in these assays?
eIF2B yeast act: -30; Yeast tox: 1

What do the screens show for `Cc1ccc(-c2noc(CSc3ccccc3)n2)cc1`?
eIF2B yeast act: 21; Yeast tox: 8

Results for COc1ccccc1NC(=O)Cc1csc(N)n1 ?
eIF2B yeast act: 46; Yeast tox: -2

What do the screens show for `C=CCN(C(C)=O)C1CC(=O)N(c2ccc(OCCC)cc2)C1=O` (stereo not drawn)?
Yeast tox: 6

Results for CC(=O)Oc1ccc(NC(=O)Cc2ccccc2)cc1 ?
eIF2B yeast act: 58*; Yeast tox: 14

Results for COc1ccccc1CNC(=O)CN(c1ccc(C)cc1)S(=O)(=O)c1c(C)nn(C)c1C ?
eIF2B yeast act: 51*; Yeast tox: 7

How did Nc1ccc2oc(CCc3ccccc3)nc2c1 do in these assays?
eIF2B yeast act: 53*; Yeast tox: -3

What do the screens show for `CC(C)OC(=O)CCc1nc2ccccc2[nH]c1=O`?
eIF2B yeast act: 61*; Yeast tox: 2

Results for c1ccc(CN2CCN(c3nc(N4CCOCC4)c4ccccc4n3)CC2)cc1 ?
eIF2B yeast act: 7; Yeast tox: 8

What do the screens show for `CCN(CC)CCNC(=O)Cn1nc(-c2ccccc2)c2ccccc2c1=O`?
eIF2B yeast act: 24; Yeast tox: -22

How did CN1C(=O)NC(c2ccccc2)C2=C1CN(c1cccc(C(F)(F)F)c1)C2=O (stereo not drawn) do in these assays?
eIF2B yeast act: 52*; Yeast tox: 1

Results for Cn1c(CNC(=O)Nc2ccccc2Cl)nnc1SCc1ccccc1 ?
eIF2B yeast act: -4; Yeast tox: 5

How did Cc1cc2c(c(=O)n1CCCn1ccnc1)C(c1ccco1)C(C#N)=C(N)O2 (stereo not drawn) do in these assays?
eIF2B yeast act: -22; Yeast tox: 11

Results for O=C(COC(=O)CCc1ccc(S(=O)(=O)N2CCOCC2)cc1)Nc1ccc(Cl)cn1 ?
eIF2B yeast act: 17; Yeast tox: 10

How did CN1CCN(C(=O)CN(CCc2ccccc2)S(C)(=O)=O)CC1 do in these assays?
eIF2B yeast act: 10; Yeast tox: 16

Results for CCOc1cc(-c2nc(-c3ccc(C)nc3OCC)no2)cc(OCC)c1OCC ?
eIF2B yeast act: 56*

How did N#Cc1c(SCc2cccc(Cl)c2)sc(C(=O)c2ccccc2)c1N do in these assays?
eIF2B yeast act: 0; Yeast tox: 9

How did Cc1ccccc1N1C(=O)c2ccccc2NC1c1ccncc1 (stereo not drawn) do in these assays?
Yeast tox: 0

What do the screens show for `CC1CC(C)CN(CCCNC(=O)Cc2c(C(=O)O)[nH]c3ccccc23)C1` (stereo not drawn)?
eIF2B yeast act: -9; Yeast tox: 7

What do the screens show for `COc1cccc(/C=C/C(=O)c2c(O)cc(C)oc2=O)c1O`?
eIF2B yeast act: 25; Yeast tox: 34*

Results for COC(=O)c1ccc(OCC(=O)c2ccccc2)cc1 ?
eIF2B yeast act: 23; Yeast tox: 5

Results for COc1ccc(N2CCN(C(=O)CN(C)S(=O)(=O)c3cnc[nH]3)CC2)cc1 ?
eIF2B yeast act: 13; Yeast tox: 18

Results for COc1cc(OC)cc(-n2nc(C(=O)N3CC(C)CC(C)C3)c3ccccc3c2=O)c1 (stereo not drawn) ?
eIF2B yeast act: -18; Yeast tox: -5

Results for Cc1ccc(N2CC(C(=O)Nc3ccccc3C(=O)NC3CCCCC3)CC2=O)cc1C (stereo not drawn) ?
eIF2B yeast act: 54*; Yeast tox: 10

What do the screens show for `CN1C(=O)N(C)C2(c3ccccc3)NC(=O)NC12c1ccccc1` (stereo not drawn)?
eIF2B yeast act: 54*; Yeast tox: 3

What do the screens show for `O=C(O)CN1CCCC1=Nc1ccccc1`?
Yeast tox: 8

Results for Cc1cc(N2CCN(C(=O)c3ccco3)CC2)n2ncc(-c3ccccc3)c2n1 ?
eIF2B yeast act: 92; Yeast tox: 94*

How did CC(C(=O)Nc1ccc2c(c1)OCCO2)N1CCN(C(=O)c2ccco2)CC1 (stereo not drawn) do in these assays?
Yeast tox: 13

Results for CC1CCCCC1NC(=O)CN1C(=O)CSc2cc(S(=O)(=O)N3CCCCCC3)ccc21 (stereo not drawn) ?
eIF2B yeast act: 18; Yeast tox: -7

What do the screens show for `Cc1[nH][nH]c(=O)c1C(c1ccc(-c2ccc(Cl)c(Cl)c2)o1)c1c(C)[nH][nH]c1=O`?
eIF2B yeast act: 14; Yeast tox: 46*

What do the screens show for `COC(=O)c1cn(CCOc2ccccc2)c2ccccc12`?
eIF2B yeast act: 61*; Yeast tox: 11

How did Cc1cccc(S(=O)(=O)NCCC(=O)OC(C)C(=O)NC(=O)NC2CCCCC2)c1 (stereo not drawn) do in these assays?
eIF2B yeast act: 33; Yeast tox: 4

What do the screens show for `O=C(CCS(=O)NCc1ccccc1)NCc1ccccc1` (stereo not drawn)?
eIF2B yeast act: 10; Yeast tox: 1

How did CCS(=O)(=O)N1CCN(C(=O)c2ccccc2)CC1 do in these assays?
eIF2B yeast act: 11; Yeast tox: 12

What do the screens show for `CN1CCc2nc(SCC(=O)Nc3ccc(Cl)cc3)c(C#N)cc2C1`?
eIF2B yeast act: 62*; Yeast tox: -14

Source: PubChem
